From ChEMBL document CHEMBL1147863, “Synthesis, antimicrobial activities and cytogenetic studies of newer diazepino quinoline derivatives via Vilsmeier-Haack reaction” (2007)

Legend:
Aeromonas hydrophila [1] = test: Antibacterial activity against Aeromonas hydrophila at 0.125% (w/v) concentration after 24 hrs by disc diffusion method; assay type: functional
Summary of the method: (§1)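 Disc diffusion on nutrient agar (pH 7.5 ± 0.2) swabbed with bacterial culture; compounds dissolved in chloroform at 0.125%, 0.25% or 0.5% w/v, soaked onto 5 mm filter paper discs placed on seeded plates. Incubated 35 ± 2 °C, 24 h; inhibition zone diameter (mm) measured, minus zone from solvent-only plate.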

Aeromonas hydrophila [2] = test: Antibacterial activity against Aeromonas hydrophila at 0.25% (w/v) concentration after 24 hrs by disc diffusion method; assay type: functional; summary of the method: as §1
Aeromonas hydrophila [3] = test: Antibacterial activity against Aeromonas hydrophila at 0.5% (w/v) concentration after 24 hrs by disc diffusion method; assay type: functional; summary of the method: as §1
Escherichia coli [4] = test: Antibacterial activity against Escherichia coli at 0.125% (w/v) concentration after 24 hrs by disc diffusion method; assay type: functional; summary of the method: as §1
Escherichia coli [5] = test: Antibacterial activity against Escherichia coli at 0.25% (w/v) concentration after 24 hrs by disc diffusion method; assay type: functional; summary of the method: as §1
Escherichia coli [6] = test: Antibacterial activity against Escherichia coli at 0.5% (w/v) concentration by after 24 hrs by disc diffusion method; assay type: functional; summary of the method: as §1
Salmonella typhi [7] = test: Antibacterial activity against Salmonella typhi at 0.125% (w/v) concentration after 24 hrs by disc diffusion method; assay type: functional, Salmonella enterica subsp. enterica serovar Typhi
Summary of the method: (§2)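 Disc diffusion on nutrient agar (pH 7.5 ± 0.2) swabbed with bacteria. Compounds were dissolved in chloroform at a final 0.125%, 0.25% or 0.5% w/v and loaded onto 5 mm filter-paper discs. Plates were incubated at 35 ± 2 °C for 24 h. The inhibition-zone diameter (mm) was reported after subtracting the zone of the solvent-only plate.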

Salmonella typhi [8] = test: Antibacterial activity against Salmonella typhi at 0.25% (w/v) concentration after 24 hrs by disc diffusion method; assay type: functional, Salmonella enterica subsp. enterica serovar Typhi; summary of the method: as §2
Salmonella typhi [9] = test: Antibacterial activity against Salmonella typhi at 0.5% (w/v) concentration after 24 hrs by disc diffusion method; assay type: functional, Salmonella enterica subsp. enterica serovar Typhi; summary of the method: as §2
Aspergillus flavus [10] = test: Antifungal activity against Aspergillus flavus at 0.5% (w/v) concentration by disc diffusion method; assay type: functional
Summary of the method: (§3)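 Potato dextrose agar plates were seeded with a spore suspension (10⁶ spores/mL). Compounds in acetone at a final 0.5%, 1% or 2% w/v were loaded onto 5 mm filter-paper discs. Plates were incubated at 28 ± 2 °C for four days. Zone diameter was measured after subtracting the acetone-only plate zone, with carbendazim as standard.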

Aspergillus flavus [11] = test: Antifungal activity against Aspergillus flavus at 1% (w/v) concentration by disc diffusion method; assay type: functional; summary of the method: as §3
Aspergillus flavus [12] = test: Antifungal activity against Aspergillus flavus at 2% (w/v) concentration by disc diffusion method; assay type: functional; summary of the method: as §3
Talaromyces funiculosus [13] = test: Antifungal activity against Penicillium funiculosum at 0.5% (w/v) concentration by disc diffusion method; assay type: functional; summary of the method: as §3
Talaromyces funiculosus [14] = test: Antifungal activity against Penicillium funiculosum at 1% (w/v) concentration by disc diffusion method; assay type: functional; summary of the method: as §3
Talaromyces funiculosus [15] = test: Antifungal activity against Penicillium funiculosum at 2% (w/v) concentration by disc diffusion method; assay type: functional; summary of the method: as §3
Alternaria macrospora [16] = test: Antifungal activity against Alternaria macrospora at 0.5% (w/v) concentration by disc diffusion method; assay type: functional; summary of the method: as §3
Alternaria macrospora [17] = test: Antifungal activity against Alternaria macrospora at 1% (w/v) concentration by disc diffusion method; assay type: functional; summary of the method: as §3
Alternaria macrospora [18] = test: Antifungal activity against Alternaria macrospora at 2% (w/v) concentration by disc diffusion method; assay type: functional; summary of the method: as §3
Fusarium oxysporum [19] = test: Antifungal activity against Fusarium oxysporum at 0.5% (w/v) concentration by disc diffusion method; assay type: functional; summary of the method: as §3
Fusarium oxysporum [20] = test: Antifungal activity against Fusarium oxysporum at 1% (w/v) concentration by disc diffusion method; assay type: functional; summary of the method: as §3
Fusarium oxysporum [21] = test: Antifungal activity against Fusarium oxysporum at 2% (w/v) concentration by disc diffusion method; assay type: functional; summary of the method: as §3

Compound: O=Cc1c(/C=C/O)nc2ccc(Cl)cc2c1Cl
- inhibition zone (IZ) (Aeromonas hydrophila [1]): 5 mm
- inhibition zone (IZ) (Aeromonas hydrophila [2]): 9 mm
- inhibition zone (IZ) (Aeromonas hydrophila [3]): 14 mm
- inhibition zone (IZ) (Escherichia coli [4]): 1 mm
- inhibition zone (IZ) (Escherichia coli [5]): 5 mm
- inhibition zone (IZ) (Escherichia coli [6]): 8 mm
- inhibition zone (IZ) (Salmonella typhi [7]): 6 mm
- inhibition zone (IZ) (Salmonella typhi [8]): 11 mm
- inhibition zone (IZ) (Salmonella typhi [9]): 17 mm
- inhibition zone (IZ) (Aspergillus flavus [10]): 3 mm
- inhibition zone (IZ) (Aspergillus flavus [11]): 6 mm
- inhibition zone (IZ) (Aspergillus flavus [12]): 10 mm
- inhibition zone (IZ) (Talaromyces funiculosus [13]): 2 mm
- inhibition zone (IZ) (Talaromyces funiculosus [14]): 5 mm
- inhibition zone (IZ) (Talaromyces funiculosus [15]): 10 mm
- inhibition zone (IZ) (Alternaria macrospora [16]): 3 mm
- inhibition zone (IZ) (Alternaria macrospora [17]): 7 mm
- inhibition zone (IZ) (Alternaria macrospora [18]): 11 mm
- inhibition zone (IZ) (Fusarium oxysporum [19]): 2 mm
- inhibition zone (IZ) (Fusarium oxysporum [20]): 5 mm
- inhibition zone (IZ) (Fusarium oxysporum [21]): 11 mm

Compound: COC(=O)Nc1nc2ccccc2[nH]1 [CARBENDAZIM]
- inhibition zone (IZ) (Aspergillus flavus [10]): 6 mm
- inhibition zone (IZ) (Aspergillus flavus [11]): 14 mm
- inhibition zone (IZ) (Aspergillus flavus [12]): 21 mm
- inhibition zone (IZ) (Talaromyces funiculosus [13]): 9 mm
- inhibition zone (IZ) (Talaromyces funiculosus [14]): 16 mm
- inhibition zone (IZ) (Talaromyces funiculosus [15]): 21 mm
- inhibition zone (IZ) (Alternaria macrospora [16]): 7 mm
- inhibition zone (IZ) (Alternaria macrospora [17]): 13 mm
- inhibition zone (IZ) (Alternaria macrospora [18]): 18 mm
- inhibition zone (IZ) (Fusarium oxysporum [19]): 6 mm
- inhibition zone (IZ) (Fusarium oxysporum [20]): 11 mm
- inhibition zone (IZ) (Fusarium oxysporum [21]): 18 mm

Compound: Cc1ccc(C)c2c(Cl)c(C=O)c(/C=C/O)nc12
- inhibition zone (IZ) (Aeromonas hydrophila [1]): 4 mm
- inhibition zone (IZ) (Aeromonas hydrophila [2]): 6 mm
- inhibition zone (IZ) (Aeromonas hydrophila [3]): 10 mm
- inhibition zone (IZ) (Escherichia coli [4]): 3 mm
- inhibition zone (IZ) (Escherichia coli [5]): 5 mm
- inhibition zone (IZ) (Escherichia coli [6]): 9 mm
- inhibition zone (IZ) (Salmonella typhi [7]): 5 mm
- inhibition zone (IZ) (Salmonella typhi [8]): 8 mm
- inhibition zone (IZ) (Salmonella typhi [9]): 13 mm
- inhibition zone (IZ) (Aspergillus flavus [10]): 4 mm
- inhibition zone (IZ) (Aspergillus flavus [11]): 7 mm
- inhibition zone (IZ) (Aspergillus flavus [12]): 12 mm
- inhibition zone (IZ) (Talaromyces funiculosus [13]): 3 mm
- inhibition zone (IZ) (Talaromyces funiculosus [14]): 7 mm
- inhibition zone (IZ) (Talaromyces funiculosus [15]): 11 mm
- inhibition zone (IZ) (Alternaria macrospora [16]): 3 mm
- inhibition zone (IZ) (Alternaria macrospora [17]): 8 mm
- inhibition zone (IZ) (Alternaria macrospora [18]): 13 mm
- inhibition zone (IZ) (Fusarium oxysporum [19]): 3 mm
- inhibition zone (IZ) (Fusarium oxysporum [20]): 7 mm
- inhibition zone (IZ) (Fusarium oxysporum [21]): 12 mm

Compound: CN[C@@H]1[C@H](O[C@H]2[C@H](O[C@H]3[C@H](O)[C@@H](O)[C@H](N=C(N)N)[C@@H](O)[C@@H]3N=C(N)N)O[C@@H](C)[C@]2(O)C=O)O[C@@H](CO)[C@H](O)[C@H]1O (stereo in doubt) [STREPTOMYCIN]
- inhibition zone (IZ) (Aeromonas hydrophila [1]): 8 mm
- inhibition zone (IZ) (Aeromonas hydrophila [2]): 12 mm
- inhibition zone (IZ) (Aeromonas hydrophila [3]): 19 mm
- inhibition zone (IZ) (Escherichia coli [4]): 6 mm
- inhibition zone (IZ) (Escherichia coli [5]): 9 mm
- inhibition zone (IZ) (Escherichia coli [6]): 15 mm
- inhibition zone (IZ) (Salmonella typhi [7]): 8 mm
- inhibition zone (IZ) (Salmonella typhi [8]): 10 mm
- inhibition zone (IZ) (Salmonella typhi [9]): 18 mm
